TRPC6 act: activators of mouse TRPC6 channel | Q61143 | HEK293-TRPC6 membrane potential dye fluorescence; hits give high values | B-score at 10 µM | 310,000 compounds, 0.13% hits | AID 2550;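 active means B-score of the integrated fluorescence ratio above library mean plus 3 SD, and starting fluorescence ratio within library mean plus 5 SD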;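 further: higher score means more depolarization so channel activation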
TRPC4 agonist: TRPC4 (mouse) channel activation; HEK293 TRPC4beta/mu-opioid, Fluo4 calcium fluorescence; hits give high values; Q9QUQ5; B-score at 10 µM; 310,000 compounds, 0.49% hits;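 active means B-score above 5 SD of library B-scores, and initial fluorescence ratio not above library mean plus 5 SD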;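 further: positive B-score marks a calcium rise read as TRPC4 activation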
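system = HEK293 cells stably co-expressing mouse TRPC4beta and mu-opioid receptor | schedule = Fluo4 dye loading 45 min at room temperature, 110 s recording | measure = B-scored integrated calcium fluorescence ratio | signal = Fluo4 calcium-sensitive dye fluorescence, kinetic, 1 Hz baseline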
TRPC4 inh: blocks the mouse TRPC4 cation channel. Q9QUQ5. HEK293 TRPC4beta/mu-opioid, DAMGO-evoked Fluo4 calcium flux; hits give low values. B-score at 10 µM. 300,000 compounds, 0.39% hits;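 active means B-score over 3 SD under the library average, no early fluorescence shift, positive overall ratio signal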
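Assay system: Stable TRPC4beta/mu-opioid receptor HEK293 cells | Reagent: DAMGO in two steps, submaximal then maximal | Compound dosing: Single concentration per test compound | Signal: Fluo4 Ca2+ flux fluorescence | Evaluation: Per-well B score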
TRPC4 PAM: allosteric potentiators of mouse TRPC4 channel; Q9QUQ5; AID 2227; 310,000 compounds, 0.42% hits; HEK293 TRPC4beta/mu-opioid, DAMGO EC20, Fluo-4 Ca2+ flux; hits give high values; B-score at 10 µM;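 active means B-score of calcium response area above 5 SD of library B-scores, with initial fluorescence ratio within 5 SD of library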;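 further: B-score of integrated fluorescence ratio over time as area under calcium response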
TRPC6 inhibitor: inhibitors of mouse TRPC6 channel; HEK293-TRPC6, membrane potential dye, ACh-evoked depolarization; hits give low values; AID 2553; 310,000 compounds, 1.1% hits; B-score at 10 µM;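 active means B-score under library mean minus 3 SD, initial fluorescence not abnormally high, positive integrated signal ratio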;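 further: B-score derived from integrated fluorescence ratio over the kinetic read; more negative B-score means stronger inhibition of depolarization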
* marks the source's active call; other numbers are inactive results; i = inactive. Only some compounds are listed: those with a hit (about 2.3% of all), similar ones and a draw of the others.

SMILES	TRPC6 act	TRPC4 agonist	TRPC4 inh	TRPC4 PAM	TRPC6 inhibitor
COc1cccc(OCc2cc(C(=O)N(C)Cc3nc4ccccc4[nH]3)no2)c1	i	i	i	i	i
O=C(CNS(=O)(=O)c1ccc2ccccc2c1)NCCc1ccccn1	i	137*	i	i	i
O=C1c2ccccc2C2(c3ccccc3)N1CCN2C(=O)C(Cl)(Cl)Cl (centres undefined)	i	i	i	i	i
COc1ccc(CN2CCN(Cc3ccc(C(F)(F)F)cc3)CC2)c(OC)c1	i	i	-6*	i	i
CC1=C(C(=O)OCC(C)C)C(c2cccc(F)c2)N2C(=O)C(C)SC2=N1 (centres undefined)	i	i	i	i	i
Cc1ccc(C(=O)NCCNC(=O)Cc2ccccc2)cn1	i	i	i	i	i
Cc1nn(-c2ccc(N3CCOCC3)nn2)c(C)c1CCC(=O)NCc1ccc(F)cc1	i	i	i	i	i
N#Cc1c(N)sc2c1CCCCCC2	i	i	-7*	i	i
C#Cc1ccc(CN2CCN(CCc3ccccc3)C(CCO)C2)cc1 (centres undefined)	i	43*	i	i	i
CC(Sc1nnnn1-c1ccccc1)C(=O)Nc1ccc(N2CCN(C)CC2)cc1 (centres undefined)	i	47*	i	i	i
CCCc1nc2ccccc2n1CCOc1ccccc1	i	i	-6*	i	i
Cc1c(CCOC(=O)CC23CC4CC(CC(C4)C2)C3)sc[n+]1CC(=O)c1ccccc1	i	i	-5*	i	i
CCCCc1ccc(N/C(N)=N/c2nc(C)cc(C)n2)cc1	i	77*	i	i	i
Brc1ccc(OCc2ccccc2)c(CNCc2ccncc2)c1	i	i	-5*	i	i
O=C(N/N=C/c1cccc2ccccc12)c1ccccc1Cl	i	i	i	10*	i
CCCCn1c(N)c(N(CC)C(=O)c2cc3c(s2)CCCCC3)c(=O)[nH]c1=O	i	i	i	i	i
COc1cccc(/C=C/C(=O)NNC(=O)CCN2CCN(Cc3ccccc3)CC2)c1	i	48*	i	12*	i
O=C(N/N=C/c1c(O)ccc2ccccc12)c1cccc(C(F)(F)F)c1	i	i	i	12*	i
O=C1CC(N2CCN(c3nc4ccccc4s3)CC2)C(=O)N1c1cccc(F)c1 (centres undefined)	i	i	i	10*	i
Cc1ccc(NC(=O)Cn2c(=O)oc3ccccc32)cc1	i	i	i	i	i
CCCCCN=C(N)N/N=C/c1c[nH]c2ccc(OC)cc12	i	66*	i	i	i
CC(C(=O)Nc1nccs1)N1C(=O)c2ccccc2S1(=O)=O (centres undefined)	i	i	i	i	i
Cc1c(C)n(C)c2ccc(C(=O)N3CCN(c4ccccn4)CC3)cc12	i	i	i	i	i
Cc1cccc(OCC(=O)N(C)CCc2ccccn2)c1	i	54*	i	i	i
c1ccn2cc(C34CC5CC(CC(C5)C3)C4)nc2c1	i	i	-7*	i	i
SMILES	TRPC6 act	TRPC4 agonist	TRPC4 inh	TRPC4 PAM	TRPC6 inhibitor
CCN1CCN(c2cc(N3CCN(C(=O)c4ccco4)CC3)c3c4c(onc24)-c2ccccc2C3=O)CC1	i	i	i	i	-5.9*
CCN(CC(=O)NC(=O)NCc1ccccc1)Cc1ccccc1	i	i	i	i	i
CCOC(=O)c1ccc(NC(=S)N(CCN2CCCCCC2)Cc2ccco2)cc1	i	i	i	i	i
C#CCCOC(=O)N1C2=NC(C(=O)OC)=C(C(=O)OC)[C@@H]3N(C)c4ccccc4[C@]23C[C@H]1C(=O)OC	i	i	i	i	i
Cc1cc(N2CCOCC2)nc(NCc2ccccc2)n1	i	i	i	i	i
CCCCN(CCCNC(=O)c1ccc(CS(=O)(=O)c2c(Cl)cccc2Cl)o1)Cc1ccccc1	i	i	i	i	i
CCCCN1C(=O)C2Cc3c([nH]c4ccccc34)CN2C1=S (centres undefined)	i	i	i	i	i
COc1ccc(-n2c(-c3ccc(Br)cc3)c[n+]3c2CCCCC3)cc1	i	i	-6*	i	i
COC1CCCN(C(=O)c2cccc(OC3CCN(S(C)(=O)=O)CC3)c2)C1 (centres undefined)	i	i	i	i	i
O=C(Nc1ccnn1C1CCN(Cc2cccc(OCCO)c2)CC1)C1CC1	i	i	i	i	i
CCCc1nc(NCCO)c(C#N)c2c1CCCC2	i	i	i	i	i
COc1ccc(S(=O)(=O)c2snnc2C)cc1	i	i	i	i	i
CCN1/C(=C/c2ccc3cccc(C)c3[n+]2CC)Sc2ccccc21	i	335*	-6*	15*	i
COc1cccc2c(Cl)c(CC=C(Cl)Cl)c(C)nc12	i	i	i	i	i
CCOc1cc(C(=O)N[C@@H](C)C(=O)N2CCC3(CC2)NCCc2[nH]cnc23)cc(OCC)c1OCC	i	i	i	i	i
c1ccc(-c2ncc(CN3CCN(c4ccccn4)CC3)[nH]2)cc1	i	i	-6*	i	i
Cc1ccc2oc(C(=O)N(Cc3ccccc3)C3CCS(=O)(=O)C3)c(C)c2c1 (centres undefined)	i	43*	i	i	i
Cn1c2ccccc2c(=O)c2c(=O)n(C3CCCCC3)c(-c3ccco3)nc21	i	116*	i	i	i
Cc1ccc(C)c(CN2CCCN(Cc3cc(C)ccc3C)S2(=O)=O)c1	i	i	i	i	i
O=[N+]([O-])c1ccc(CN2CCCCCC2)cc1	i	i	i	i	i
Cc1cc(C)n(CC(=O)NC2CCCN(Cc3ccc(Cl)cc3)C2)n1 (centres undefined)	i	50*	i	i	i
COc1ccc(OCC(O)CNCc2ccco2)cc1 (centres undefined)	i	i	i	i	i
O=C(NC1CCCCC1)C(c1ccc(F)cc1)N(C(=O)c1csnn1)C1CCCC1 (centres undefined)	i	i	i	i	i
O=C(Nc1ccccc1Oc1cccnc1)C1CCCN(Cc2cccc(Cl)c2)C1 (centres undefined)	i	i	-6*	i	i
COc1ccc(C(CNC(=O)c2cccc(NS(=O)(=O)c3ccccc3)c2)N(C)C)cc1 (centres undefined)	i	53*	-6*	i	i
